Consider 14 compounds from ChEMBL document CHEMBL4265873, “Design and discovery of silybin analogues as antiproliferative compounds using a ring disjunctive - Based, natural product lead optimization approach” (Eur J Med Chem, 2017).

Assay [1] deals with A2780. Kind of assay: Cytotoxicity in human A2780 cells assessed as reduction in cell viability incubated for 68 hrs by MTT assay. The assay is classed as functional, cell-based. The settings on record: A2780, 68 h. The gist of the method:
(§1)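 Cells were trypsinised and seeded at 5x10^3 cells/well. Compound was added at 0, 0.1, 0.3, 1, 3, 10, 30 and 100 µM for 68 h. MTT (4 mg/mL solution) was then added for 4 h, and the formazan was dissolved in DMSO. Absorbance read at 570 nm. IC50 was derived from % survival across the eight concentrations. Mean ± SD of three independent experiments, each in triplicate.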

Assay [2] has as its system HEK293. Put plainly: Cytotoxicity in HEK293 cells assessed as reduction in cell viability incubated for 68 hrs by MTT assay. The assay is classed as cell-based. The settings on record: Homo sapiens, HEK293, 68 h. The gist of the method:
as §1

The test system of assay [3] is PANC-1. Put plainly: Cytotoxicity in human PANC1 cells assessed as reduction in cell viability incubated for 68 hrs by MTT assay. The assay is classed as functional, cell-based. The settings on record: PANC-1, 68 h. The gist of the method: as §1
For assay [4], the system named is DU-145. Kind of assay: Cytotoxicity in human DU145 cells assessed as reduction in cell viability incubated for 68 hrs by MTT assay. The conditions noted are these: DU-145, 68 h. The assay is classed as functional, cell-based. A digest of the protocol: as §1
In assay [5] the test system is MDA-MB-231. Put plainly: Cytotoxicity in human MDA-MB-231 cells assessed as reduction in cell viability incubated for 68 hrs by MTT assay. The assay is classed as functional, cell-based. The settings on record: MDA-MB-231, 68 h. A digest of the protocol: as §1
Assay [6] concerns BT-20. Kind of assay: Cytotoxicity in human BT20 cells assessed as reduction in cell viability incubated for 68 hrs by MTT assay. The assay is classed as functional, cell-based. The conditions noted are these: BT-20, 68 h. The gist of the method: as §1
Assay [7] concerns 2008. Put plainly: Cytotoxicity in human OV2008 cells assessed as reduction in cell viability incubated for 68 hrs by MTT assay. The assay is classed as functional, cell-based. The settings on record: Homo sapiens, 2008, 68 h. A digest of the protocol:
as §1
(In general: Tetrazolium dyes change colour on reduction, which living cells bring about.)

Assay [8] deals with ZR-75-1. Put plainly: Cytotoxicity in human ZR-75-1 cells assessed as reduction in cell viability incubated for 68 hrs by MTT assay. The assay is classed as functional, cell-based. The conditions noted are these: ZR-75-1, 68 h. A digest of the protocol: as §1
The test system of assay [9] is MCF7. Kind of assay: Cytotoxicity in human MCF7 cells assessed as reduction in cell viability incubated for 68 hrs by MTT assay. The assay is classed as functional, cell-based. The conditions noted are these: MCF7, 68 h. A digest of the protocol: as §1
Assay [10] in a line: Cytotoxicity in human CRL1459 cells assessed as reduction in cell viability incubated for 68 hrs by MTT assay. The assay is classed as cell-based. A digest of the protocol: as §1
Assay [11] deals with CHO. Kind of assay: Cytotoxicity in CHO cells assessed as reduction in cell viability incubated for 68 hrs by MTT assay. The assay is classed as cell-based. The conditions noted are these: Cricetulus griseus. A digest of the protocol: as §1
Assay [12] concerns MCF7. Put plainly: Potency index, ratio of IC50 for silybin to IC50 for test compound for cytotoxicity in human MCF7 cells assessed as reduction in cell viability incubated for 68 hrs by MTT assay. The assay is classed as functional.

As a reminder, the IC50 is the concentration that inhibits the measured activity by half. As to `O=C(/C=C/c1cccc(OCc2ccccc2)c1)c1ccc(Cl)cc1`, the IC50 in assay [1] stood at 56.4 µM; in assay [2], 22.8 µM; in assay [3] it was 21.3 µM; in [4], 43.4 µM; in [5] it was 21.5 µM; in assay [6], 63.2 µM. For the same compound, the IC50 was 20 µM in assay [7]; 20 µM in assay [8]; 24.8 µM in assay [9]; 12.8 µM in assay [10]; 43.6 µM in assay [11].

As for `O=C(/C=C/c1cccc(OCc2ccccc2)c1)c1ccc(Cl)c(Cl)c1Cl`, the IC50 in assay [1] came out at 1.5 µM; in [2], 2.4 µM; in assay [3], 2.4 µM; in assay [4], 6.4 µM; in assay [5] it was 2.4 µM; in [6], 3.9 µM. For the same compound, the concentration for half-maximal inhibition (IC50) in [7] was determined as 1.5 µM; in [8], 6.2 µM; in [9], 2.4 µM; in [10], 2.5 µM; in assay [11] it was 8.6 µM.

Take `COc1cc([C@H]2Oc3cc([C@H]4Oc5cc(O)cc(O)c5C(=O)[C@@H]4O)ccc3O[C@@H]2CO)ccc1O` [SILYBIN A]: the IC50 in assay [9] is 223 µM.

Turning to `O=C(/C=C/c1cccc(OCc2ccccc2)c1)c1ccccc1`, the IC50 amounted to 6.7 µM in assay [1]; 14.1 µM in [2]; 23.5 µM in assay [3]; 42.4 µM in [4]; 20 µM in [5]; 25.5 µM in assay [6]. Moreover, the IC50 was 4.9 µM in assay [7]; 8.5 µM in assay [8]; 9.8 µM in assay [9]; 7.8 µM in assay [10]; 22 µM in [11].

As to `O=C(/C=C/c1cccc(OCc2ccccc2)c1)c1ccccc1Br`, the IC50 is 2.5 µM in assay [1]; 2.2 µM in [2]; 61.2 µM in assay [3]; 3 µM in assay [4]; 1.8 µM in assay [5]; 1.8 µM in assay [6]. Besides, the IC50 was determined as 1.2 µM in assay [7]; 2.9 µM in assay [8]; 1.6 µM in [9]; 2.4 µM in [10]; 9.1 µM in assay [11]. In addition, the “Ratio IC50” value in assay [12] worked out at 142.

For `Cc1ccc(C(=O)/C=C/c2cccc(OCc3ccccc3)c2)cc1`, the IC50 worked out at 20.5 µM in assay [1]; 8.2 µM in [2]; 41.6 µM in assay [3]; 25.6 µM in assay [4]; 15.6 µM in [5]; 61 µM in assay [6]. For the same compound, the IC50 came out at 12.9 µM in [7]; 25.8 µM in [8]; 21.7 µM in assay [9]; 19.8 µM in assay [10]; 26.4 µM in assay [11].

For the compound `O=C(/C=C/c1cccc(OCc2ccccc2)c1)c1cccc(Br)c1`, the IC50 in [1] is 6.3 µM; in assay [2], 7.1 µM; in assay [3], 6.4 µM; in [4] it was 9.1 µM; in assay [5], 6.9 µM; in assay [6] it was 7.1 µM. Moreover, the IC50 in assay [7] came out at 5.7 µM; in assay [8], 8.3 µM; in assay [9], 7.9 µM; in [10], 7.2 µM; in assay [11], 9.2 µM.

Regarding `O=C(/C=C/c1cccc(OCc2ccccc2)c1)c1ccc(Br)cc1`, the IC50 in [1] amounted to 1.8 µM; in [2], 5.4 µM; in assay [3] it was 2.1 µM; in assay [4], 5.7 µM; in [5] it was 6.4 µM; in assay [6], 7.4 µM. In addition, the IC50 in assay [7] is 1 µM; in assay [8], 6.5 µM; in assay [9], 6.5 µM; in assay [10], 5.3 µM; in [11], 9 µM.

On to `COc1ccc(C(=O)/C=C/c2cccc(OCc3ccccc3)c2)cc1`, for which the IC50 in assay [1] came out at 38.1 µM; in assay [2], 79.8 µM; in [3], 44.3 µM; in assay [4], 51.3 µM; in [5], 12.4 µM; in assay [6], 38.3 µM. Further, the concentration for half-maximal inhibition (IC50) came to 17.2 µM in [7]; 19.9 µM in assay [8]; 6 µM in [9]; 25.4 µM in assay [10]; 22.9 µM in assay [11].

As for `O=C(/C=C/c1cccc(OCc2ccccc2)c1)c1ccc(Cl)cc1Cl`, the IC50 came out at 21.4 µM in [1]; 24.9 µM in [2]; 27.2 µM in assay [3]; 27.3 µM in [4]; 6.8 µM in assay [5]; 19.2 µM in [6]. Also, the IC50 in [7] is 5.2 µM; in assay [8], 9.4 µM; in assay [9], 9.4 µM; in assay [10] it was 7.8 µM; in [11] it was 27.5 µM.

In the case of `O=C(/C=C/c1ccccc1)c1ccccc1` [CHALCONE], the IC50 is 67.5 µM in assay [1]; 10.7 µM in assay [2]; 26 µM in assay [3]; 50.1 µM in [4]; 6.7 µM in assay [5]; 21.1 µM in [6]. The IC50 in [7] is 33.4 µM; in [8], 13.7 µM; in assay [9], 12.6 µM; in [10], 6.4 µM; in assay [11], 23 µM.

For the compound `COc1cc([C@H]2Oc3cc([C@H]4Oc5ccccc5C(=O)[C@@H]4O)ccc3O[C@@H]2CO)ccc1O`, the IC50 in [9] is 13.8 µM.

In the case of `O=C(/C=C/c1cccc(OCc2ccccc2)c1)c1ccc([N+](=O)[O-])cc1`, the IC50 in [1] stood at 56.4 µM; in [2], 59.3 µM; in assay [3], 25.4 µM; in assay [4] it was 52.5 µM; in assay [5] it was 23.3 µM; in assay [6], 80.9 µM. Also, the IC50 in assay [7] was 49 µM; in assay [8] it was 37.7 µM; in assay [9] it was 17.5 µM; in assay [10], 26 µM; in assay [11], 82.4 µM.

`COc1cc(C2Oc3cc(/C=C/C(=O)c4ccccc4O)ccc3OC2CO)ccc1O` (stereo not given): in assay [9], the IC50 stood at 12.1 µM.
